# Tests used:
# [1] = Ultraviolet radiation absorbing capacity of the compound at 315 to 400 nm; format: physicochemical; details: 0.4 µM
# [2] = Antioxidant activity assessed as DPPH radical scavenging activity after 30 mins under dark condition; format: functional
# In short: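 Serially diluted samples were run in replicates of four, and 200 μM DPPH (concentration as added) was added. MeOH served as the negative control and rutin (820 μM) as the positive control. A row without DPPH gave the background correction. Plates were held in the dark for 30 min, then read at 517 nm. IC50 was interpolated from % scavenging versus log concentration and reported as mean ± SD.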
# [3] = Antioxidant activity assessed as DPPH radical scavenging activity after 30 mins under dark condition relative to rutin; format: functional
Activity [1],IC50 [2] [µM],Compound,Activity [3] [%]
Active,29700,O=C(O)/C=C/c1ccc(O)cc1 [COUMARIC ACID],
Active,33.5,O=c1cc(-c2cc(O)c(O)c(-c3c(O)cc(O)c4c(=O)cc(-c5ccc(O)c(O)c5)oc34)c2)oc2cc(O)cc(O)c12,13
,38.6,C[C@@H]1O[C@@H](OC[C@H]2O[C@@H](Oc3c(-c4ccc(O)c(O)c4)oc4cc(O)cc(O)c4c3=O)[C@H](O)[C@@H](O)[C@@H]2O)[C@H](O)[C@H](O)[C@H]1O [RUTIN],
Active,75,COc1cc(/C=C/C(=O)O)ccc1O [FERULATE],
Active,14400,COc1cc(C=O)ccc1O [VANILLIN],
Active,128,O=C1CC(c2cc(O)c(O)c(-c3c(O)cc(O)c4c(=O)cc(-c5ccc(O)c(O)c5)oc34)c2)Oc2cc(O)cc(O)c21 (racemic),

Compound,Activity [1],IC50 [2] [µM],Activity [3] [%]
O=Cc1ccc(O)cc1 [4-HYDROXYBENZALDEHYDE],Active,476000,

# — ChEMBL document CHEMBL4190302, “Antarctic Moss Biflavonoids Show High Antioxidant and Ultraviolet-Screening Activity” (J Nat Prod, 2017)
